This is a sample that favours compounds with a hit; in the whole collection about 6.6% have one here.
Jurkat tox 60K – cytotoxicity toward Jurkat cells; Jurkat E6.1 viability, ATP luminescence, 48 h; inhibition, % at 4 µM; hit rate 1.2% among 56,000; AID 463;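 active means inhibition above the mean inhibition of all tested compounds plus 3 SD, cut at about 28% in these data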
H69AR growth 86K – growth inhibitors of human H69AR lung tumor cells; viability, % at 10 µM; hit rate 6% among 85,000; AID 598; H69AR lung tumor viability, ATP luminescence, 72 h; hits give low values;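 active means viability at or below 40%; inactive means viability above 40%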;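 further: multidrug resistant small cell line overexpressing MRP-1 efflux transporter; 100% = mean luminescence of untreated control wells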
Lung fibro prol – blocks proliferation of human lung fibroblasts | LL 47 human lung fibroblast viability, ATP luminescence; hits give low values | viability, % at 10 µM | hit rate 1.1% among 85,000 | AID 719;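 active means viability at or below 50% in the single dose screen; inactive means viability above 50%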;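 further: compound exposure lasted 72 h before the ATP readout; 100% = median luminescence of untreated cell-only wells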
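Material: Human LL 47 lung fibroblast cells | Input: 1,150 cells/well | Buffer or medium: IMEM plus 15% FBS | Compound dosing: 0.1% DMSO in all compound wells | Times: Overnight cell rest, 72 h compound treatment at 37 °C | Signal: CellTiter-Glo luminescence measuring cellular ATP | Measure: % viability versus median cells-only luminescence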
HUVEC prolif 384 – inhibitors of human endothelial cell proliferation; HUVEC proliferation, CellTiter-Glo luminescence, 72 h; hits give low values; viability, % at 10 µM (by protocol); hit rate 1.1% among 86,000;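 active means viability at or below 30%; inactive means viability above 30%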;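 further: 100% = median luminescence of DMSO-only cell control wells on each plate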
Starred values were filed as active, the others as inactive; / = not tested or not shown.

SMILES	Jurkat tox 60K	H69AR growth 86K	Lung fibro prol	HUVEC prolif 384
Cc1c(Br)cc(C(=O)OC2CCN(C)CC2)c(C)c1C	6	3.8*	91	78
CCCOc1ccc(C(=O)N2CCCc3ccccc32)cc1	4	83	94	93
CC(C)[C@H](NC(=O)OC(C)(C)C)c1nnc(S(=O)(=O)Cc2c(F)cccc2Cl)o1	32	0.9*	2.6*	56
CCn1c(CCC(=O)Nc2nc3c(s2)CCCC3)nc2cc(S(=O)(=O)N(C)C)ccc21	4	43	84	82
Cc1ccc(S(=O)(=O)c2c(C)nn(C(C)(C)C)c2OC(=O)c2ccco2)cc1	-2	54	109	14*
CCCCCn1c(CN2CCN(c3cccc(Cl)c3)CC2)nc2c1c(=O)[nH]c(=O)n2C	11	39*	84	64
CN(C)C(=O)CSc1cccc2cccnc12	9	0.6*	40*	72
Clc1ccc(Cl)c2sc(N3CCCC3)nc12	-2	94	97	97
N#Cc1c(NC(=O)CSc2ncn[nH]2)sc2c1CCCCC2	19	28*	79	79
CN1CCN(c2ccc(Cl)cc2NC(=O)c2nn(-c3ccccc3)c(=O)c3ccccc23)CC1	-3	4.9*	97	82
Cc1nc2c(-c3ccc(F)cc3)c(C)nn2c(N2CCOCC2)c1C	2	71	83	86
O=C(Nc1ccc2nc(-c3ccc(Br)o3)[nH]c2c1)c1ccco1	2	51	114	69
Cc1nnc(NC(=O)c2ccc(S(=O)(=O)N3CCCCCC3)cc2)o1	9	59	98	86
CCN1CCN(c2ncc(C(=O)Nc3cc(Cl)c(OC)cc3OC)c3ccccc23)CC1	-1	23*	85	18*
Cc1nc2ccccc2n1CC(=O)NCc1ccccc1	41*	103	106	102
OC1(Cc2ccn[nH]2)CCCCC1	-2	102	104	28*
c1ccc(CSc2nnc(-c3cccnc3)o2)cc1	/	34*	100	87
Cc1sc2c(c1C)c(=O)n(-c1ccccc1)c1nnc(C)n21	-3	/	/	/
OC(CN1CCN(c2ccccn2)CC1)Cn1c2ccc(Cl)cc2c2cc(Cl)ccc21 (centres undefined)	/	1.3*	94	41
CCCCn1c(SCC(=O)Nc2nnc(CC)s2)nc2ccccc2c1=O	1	86	95	88
Cc1cccc(Nc2nc(-c3ccc4c(c3)OCCO4)cs2)c1	/	22*	114	73
Cc1ccc(S(=O)(=O)NC(CN2CCOCC2)=NCCNS(=O)(=O)c2ccccc2)cc1	3	99	101	101
Cc1nc(N)sc1-c1csc(Nc2ccccn2)n1	-1	72	93	89
CCc1cccc(NC(=O)Cc2cn(C)c3ccccc23)c1	/	89	103	100
Cn1c2ccccc2c(=O)c2c(=O)n(C3CCCCC3)c(-c3cccs3)nc21	/	34*	41*	54
SMILES	Jurkat tox 60K	H69AR growth 86K	Lung fibro prol	HUVEC prolif 384
CCn1c(=O)cc(SCC(=O)N2CCN(c3ccccc3OC)CC2)c2ccccc21	-1	55	92	74
Cc1ccc(-n2c(-c3c(-c4ccccc4)noc3C)n[nH]c2=S)cc1	/	86	106	109
O=C1C(=O)c2c(C(=O)c3ccccc3)coc2-c2ccccc21	/	0.5*	36*	3.2*
Cc1c(CCC(C)C)c(=O)n2c([nH]c3ccccc32)c1C#N	/	31*	90	74
Cc1ccc(-n2nnnc2SCC(=O)N2CCCCC2)cc1	/	98	100	101
CCOC(=O)CSc1nc(C(C)(C)C)cc(C(F)(F)F)c1C#N	/	82	99	102
CSc1ccccc1NC(=O)Nc1ccc(Cl)cc1	/	35*	84	47
Cc1nn(C(=O)c2cccs2)c(C)c1CN1C(=O)c2ccccc2C1=O	-8	21*	81	80
C=CCn1c(SCC(=O)Nc2sccc2C(N)=O)nc2ccccc2c1=O	/	31*	88	59
CCSC1(SCC)N=C(N)C2(C#N)C(c3ccc(OC)c(OC)c3OC)C12C#N (centres undefined)	2	2.1*	51	45
CCc1c(C)nc2cc(-c3ccc(OC)c(OC)c3)nn2c1N1CCCC1	/	38*	90	64
C=C(C)COc1ccc(-c2nc(N)ncc2Oc2ccc(OC)cc2)c(O)c1	1	73	85	87
N=c1c2c(n(Cc3cccc(Cl)c3)c3c1CCC3)CCCC2	/	76	68	83
Cc1ccc(Cn2ccc(NC(=O)c3cc(CC(C)C)on3)n2)cc1	-9	110	91	97
COc1cc(N2CCCC2)c(OC)cc1/C=C(/C#N)c1cccc(F)c1	/	25*	88	95
COc1cc(OC)cc(-c2n[nH]c(=S)n2-c2cc(OC)ccc2OC)c1	/	24*	96	101
Cc1cc(C(C#N)c2cccc(Cl)c2)n2ncnc2n1 (centres undefined)	/	104	102	102
COc1cc(C(=O)N2CCN(c3ncnc4sc(C)c(C)c34)CC2)cc(OC)c1OC	76*	81	96	92
Cc1ccc(OCc2nc(-c3ccc(-n4cccc4)cc3)no2)cc1C	/	104	107	106
O=C(CCCN1CCC(O)(c2ccc(Cl)cc2)CC1)c1ccc(F)cc1	/	57	100	106
O=C(CN1CCN(Cc2cccc(Cl)c2)C1=O)NCc1ccccn1	/	94	97	106
CC(=O)N1CCCc2cc(S(=O)(=O)N(CC(C)C)CC(C)C)ccc21	2	83	96	95
COCC(COCCCNC(=O)Nc1ccc(Br)cc1)OC (centres undefined)	10	99	100	99
CN(CCO)c1nc(N)c2c(N)nc3c(c2c1C#N)CC(=O)N3C1CCCC1	/	31*	94	71
COc1ccc(Oc2cc(C(F)(F)F)cnc2C(N)=O)cc1	/	106	96	87
SMILES	Jurkat tox 60K	H69AR growth 86K	Lung fibro prol	HUVEC prolif 384
O=C(CCCCn1c(=O)c2ccccc2n(CC(=O)Nc2cccc(F)c2)c1=O)NCc1ccco1	0	92	75	88
Cc1nc2ccc(Cl)cc2nc(C)/c1=N\O	7	5.6*	91	87
CCN(CC)c1ccc2cc(C(C)=O)c(=O)oc2c1	/	89	99	107
Cc1cc(C)c(NC(=O)CSc2nnc(SCC(=O)Nc3c(C)cc(C)cc3C)n2N)c(C)c1	/	89	96	94
Clc1ccc(C2C3=C(Nc4ncnn42)c2ccccc2CC3)cc1 (centres undefined)	/	13*	85	51
CN1C(=O)N(C)C2(c3ccccc3)NC(=O)NC12c1ccccc1 (centres undefined)	4	99	93	105
CC1CCCCC1NC(=O)c1ccc2c(c1)[nH]c(=O)n2C1CCCC1 (centres undefined)	8	21*	92	105
CCOC(=O)CS(=O)(=O)c1nc(-c2ccc(F)cc2)cc(C(F)(F)F)n1	34*	4.4*	2.9*	24*
Cc1cccc2[nH]c(-c3ccc(NC(=O)c4ccco4)cc3)nc12	0	35*	109	94

Source: PubChem
